Assay results published in ChEMBL document CHEMBL1127689, “Novel 4-(aryloxy)tetrahydropyridine analogs of MPTP as monoamine oxidase A and B substrates” (J Med Chem, 1994).

Columns and labels:
[1] = target: T1, Amine oxidase [flavin-containing] A (Homo sapiens, UniProt P21397); test: Turnover number (TN) for human mono-amine oxidase MAO-A
T1 sequence (P21397 whole entry): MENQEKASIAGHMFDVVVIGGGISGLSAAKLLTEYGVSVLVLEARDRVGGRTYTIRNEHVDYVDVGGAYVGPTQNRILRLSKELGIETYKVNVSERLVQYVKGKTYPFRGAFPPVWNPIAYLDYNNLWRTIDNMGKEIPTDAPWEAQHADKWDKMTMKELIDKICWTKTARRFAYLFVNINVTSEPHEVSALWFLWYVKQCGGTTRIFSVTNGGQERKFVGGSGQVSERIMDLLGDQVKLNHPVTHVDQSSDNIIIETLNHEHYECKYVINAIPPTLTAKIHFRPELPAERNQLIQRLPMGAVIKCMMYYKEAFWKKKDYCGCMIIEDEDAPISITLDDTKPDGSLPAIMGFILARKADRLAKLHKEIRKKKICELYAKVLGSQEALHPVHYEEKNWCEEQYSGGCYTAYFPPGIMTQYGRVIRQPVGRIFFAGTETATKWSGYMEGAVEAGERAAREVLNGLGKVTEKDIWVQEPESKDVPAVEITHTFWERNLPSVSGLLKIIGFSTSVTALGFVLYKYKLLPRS
How it was run: (§1)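 MAO-A preparation was diluted 1:4 in 20 mM phosphate, pH 7.4, with 20% w/v glycerol and used at 0.17 μM. Four substrate concentrations were used, from 500–62.5 μM solutions in 100 mM sodium phosphate, pH 7.4, after 1 min at 37 °C. Initial rates were taken from the 324 nm amino enone absorbance, read every 3 s for 2 min, in duplicate. Km and TN came from double-reciprocal plots.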

[2] = target: T1, Amine oxidase [flavin-containing] A; test: Ratio of turnover to Km for human MAO-A; how it was run: as §1
[3] = target: T1, Amine oxidase [flavin-containing] A; test: Oxidation by human mono-amine oxidase MAO-A; how it was run: as §1
[4] = target: T2, Amine oxidase [flavin-containing] B (Bos taurus, UniProt P56560); test: Turnover number (TN) for bovine mono-amine oxidase B MAO-B; conditions: cattle
T2 sequence (P56560 whole entry): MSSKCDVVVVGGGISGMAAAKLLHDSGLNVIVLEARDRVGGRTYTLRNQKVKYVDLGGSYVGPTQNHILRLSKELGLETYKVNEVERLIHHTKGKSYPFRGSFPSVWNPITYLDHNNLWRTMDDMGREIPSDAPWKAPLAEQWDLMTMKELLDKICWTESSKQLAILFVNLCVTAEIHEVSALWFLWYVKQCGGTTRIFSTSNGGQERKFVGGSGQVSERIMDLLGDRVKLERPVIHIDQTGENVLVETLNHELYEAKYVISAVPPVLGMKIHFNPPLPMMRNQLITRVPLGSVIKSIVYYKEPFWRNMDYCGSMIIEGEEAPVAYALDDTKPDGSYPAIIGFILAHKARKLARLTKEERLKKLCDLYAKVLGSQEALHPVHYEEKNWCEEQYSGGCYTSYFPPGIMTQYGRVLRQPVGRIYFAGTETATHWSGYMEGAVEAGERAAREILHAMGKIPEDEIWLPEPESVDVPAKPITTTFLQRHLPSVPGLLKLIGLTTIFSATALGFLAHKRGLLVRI
How it was run: (§2)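 Bovine liver mitochondrial MAO-B, partially purified, at 0.087 μM. Four substrate concentrations were used, from 500–62.5 μM solutions in 100 mM sodium phosphate, pH 7.4. Each was equilibrated 1 min at 37 °C before enzyme was added. Amino enone formation was read at 324 nm every 3 s for 2 min, in duplicate. Km and TN came from Lineweaver-Burk double-reciprocal plots of initial rates.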

[5] = target: T2, Amine oxidase [flavin-containing] B; test: Ratio of turnover to Km for bovine MAO-B; conditions: cattle; how it was run: as §2
[6] = target: T2, Amine oxidase [flavin-containing] B; test: (§3) Oxidation by bovine mono-amine oxidase B MAO-B; conditions: cattle; how it was run: as §2
[7] = target: T3, MAO-B (Bos taurus, UniProt P56560); test: as §3; conditions: cattle, bovine monoamine oxidase B (MAO-B) enzyme; how it was run: as §2
T3 sequence (P56560 whole entry): T2 sequence (P56560 whole entry)

NCCC(=O)c1ccccc1N [KYNURAMINE]
TN [1]: 146 M min-1 M-1
Ratio [2]: 860
Km [3]: 170 µM

CN1CC=C(c2ccccc2)CC1
TN [4]: 204 M min-1 M-1
TN [1]: 20 M min-1 M-1
Ratio [2]: 143
Ratio [5]: 523

CN1CC=C(Oc2ccc(-c3ccccc3)cc2)CC1
TN [4]: 103 M min-1 M-1
TN [1]: 173 M min-1 M-1
Ratio [2]: 1710
Ratio [5]: 363

CCCCc1ccc(OC2=CCN(C)CC2)cc1
TN [4]: 92 M min-1 M-1
TN [1]: 85 M min-1 M-1
Ratio [2]: 1676
Ratio [5]: 1090

CN1CC=C(Cc2cccc3ccccc23)CC1
Km [6]: 847 µM
TN [4]: 89 M min-1 M-1
TN [1]: 433 M min-1 M-1
Ratio [2]: 2590
Ratio [5]: 105
Km [3]: 167 µM

CN1CC=C(Cc2ccccc2)CC1
Km [6]: 154 µM
TN [4]: 193 M min-1 M-1
TN [1]: 9 M min-1 M-1
Ratio [2]: 139
Ratio [5]: 1250
Km [3]: 66 µM

CN1CC=C(Oc2ccc3ccccc3c2)CC1
TN [4]: 333 M min-1 M-1
TN [1]: 207 M min-1 M-1
Ratio [2]: 2685
Ratio [5]: 1214

CN1CC=C(Oc2ccccc2)CC1
TN [4]: 241 M min-1 M-1
TN [1]: 130 M min-1 M-1
Ratio [2]: 2359
Ratio [5]: 4151

CN1CC=C(Oc2cc3ccccc3c3ccccc23)CC1
Km [7]: > 1000 µM
TN [4]: > 200 M min-1 M-1
TN [1]: 59 M min-1 M-1
Ratio [2]: 212

CN1CC=C(Oc2cccc3ccccc23)CC1
TN [4]: 81 M min-1 M-1
TN [1]: 227 M min-1 M-1
Ratio [2]: 1567
Ratio [5]: 565

CN1CC=C(Oc2ccc(C(C)(C)C)cc2)CC1
TN [4]: 22 M min-1 M-1
TN [1]: 111 M min-1 M-1
Ratio [2]: 855
Ratio [5]: 395

NCc1ccccc1 [BENZYLAMINE]
Km [6]: 290 µM
TN [4]: 283 M min-1 M-1
Ratio [5]: 963

CN1CC=C(Cc2ccc3ccccc3c2)CC1
TN [4]: 276 M min-1 M-1
TN [1]: 121 M min-1 M-1
Ratio [2]: 3340
Ratio [5]: 310
Km [3]: 36 µM

CN1CC=C(Cc2cc3ccccc3c3ccccc23)CC1
TN [4]: > 53 M min-1 M-1
TN [1]: 365 M min-1 M-1
Ratio [2]: 759

CN1CC=C(Oc2ccc(Cl)cc2Cl)CC1
TN [4]: 223 M min-1 M-1
TN [1]: 95 M min-1 M-1
Ratio [2]: 3290
Ratio [5]: 1334
